From ChEMBL document CHEMBL1138950, “Benzimidazole derivatives bearing substituted biphenyls as hepatitis C virus NS5B RNA-dependent RNA polymerase inhibitors: structure-activity relationship studies and identification of a potent and highly selective inhibitor JTK-109” (J Med Chem, 2006)

Legend:
Huh-5-2 = assay: Viability of Huh5-2 cells by MTT assay; format: functional; details: Homo sapiens
[1] = target: RNA-directed RNA polymerase (Hepacivirus hominis, UniProt O39930); assay: Inhibition of HCV 1b BK six His-tagged C-terminal truncated 544 amino acid NS5B RNA dependent RNA polymerase; set-up: species or system Hepatitis C virus subtype 1b
How it was run: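 HCV genotype 1b (BK) NS5B lacking 47 C-terminal residues, His6-tagged, E. coli-expressed; 7 nM enzyme with 5 µg HCV 3′X RNA template-primer, 50 µM each ATP/GTP/CTP, 2 µM UTP plus [3H]-UTP; pH 7.5 Tris, 5 mM MgCl2. Compounds in DMSO (5% final). 60 min at 25 °C; TCA-precipitable radioactivity read. Triplicate, mean of three experiments.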

Hepatitis C virus [2] = assay: Inhibition of HCV subgenomic RNA replication in Huh5-2 cells after 48 hrs by replicon assay; format: functional, organism-based, Hepacivirus hominis; details: Huh-5-2, 48 h
How it was run: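 Huh-5-2 cells (Huh-7-derived, genotype 1b subgenomic replicon with luciferase reporter) seeded at 5 × 10^3 per well in DMEM with 10% FBS, 37 °C, 5% CO2; compounds added next day, 48 h exposure; luciferase activity read. EC50 is the concentration reducing replication by 50%. Triplicate, mean of three experiments.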

Hepatitis C virus [3] = assay: Inhibition of HCV subgenomic RNA replication in Huh5-2 cells at 10 uM after 48 hrs by replicon assay; format: functional, Hepacivirus hominis; details: Huh-5-2, 48 h
[4] = Therapeutic index, CC50 for viability of Huh5-2 cells/EC50 for inhibition of HCV subgenomic RNA replication; format: cell-based, Huh-5-2; details: human, read-out: Ratio CC50/EC50
[5] = Plasma concentration in rat at 30 mg/kg, po after 2 hrs; format: ADME, organism-based; set-up: dose 30 mg/kg, route oral
How it was run: (§1)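 Rats dosed orally at 30 mg/kg; plasma sampled at 1 and 2 h; n = 2 or 3.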

[6] = Plasma concentration in rat at 30 mg/kg, po after 1 hr; format: ADME, organism-based; set-up: dose 30 mg/kg, route oral; how it was run: as §1
[7] = Apparent permeability in Caco-2 cells; format: ADME, cell-based; details: human
[8] = Distribution coefficient, log D at pH 7.2; format: physicochemical; details: octanol/water

RNA-directed RNA polymerase, sequence (O39930 whole entry, the tested form may be a part): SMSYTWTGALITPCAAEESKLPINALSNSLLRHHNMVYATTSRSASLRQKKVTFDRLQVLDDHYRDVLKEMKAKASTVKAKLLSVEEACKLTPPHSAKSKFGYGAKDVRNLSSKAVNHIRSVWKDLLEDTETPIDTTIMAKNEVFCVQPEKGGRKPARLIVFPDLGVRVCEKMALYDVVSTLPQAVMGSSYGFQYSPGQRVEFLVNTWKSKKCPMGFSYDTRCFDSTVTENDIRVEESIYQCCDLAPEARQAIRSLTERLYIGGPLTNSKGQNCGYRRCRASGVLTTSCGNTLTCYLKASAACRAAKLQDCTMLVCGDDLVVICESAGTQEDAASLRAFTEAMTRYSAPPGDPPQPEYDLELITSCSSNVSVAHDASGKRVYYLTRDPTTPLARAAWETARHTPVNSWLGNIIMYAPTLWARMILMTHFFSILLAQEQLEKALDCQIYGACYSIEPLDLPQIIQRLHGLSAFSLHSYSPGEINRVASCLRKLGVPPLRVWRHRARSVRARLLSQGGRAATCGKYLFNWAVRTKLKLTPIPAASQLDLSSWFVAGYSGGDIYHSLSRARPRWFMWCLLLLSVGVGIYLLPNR

Compound | CC50 (Huh-5-2) | IC50 [1] | EC50 (Hepatitis C virus [2]) | inhibition at 10 µM (Hepatitis C virus [3]) | selectivity ratio [4] | concentration at 2 h [5] | concentration at 1 h [6] | Papp [7] | logD [8]
Cc1nc(COc2ccc(-c3nc4cc(C(=O)O)ccc4n3C3CCCCC3)cc2)c(-c2ccc(Cl)cc2)o1 | 39000 nM | 580 nM | > 10000 nM | 30% |  |  |  |  | 
CCCNC(=O)c1ccc(-c2ccc(Cl)cc2)c(COc2ccc(-c3nc4cc(C(=O)O)ccc4n3C3CCCCC3)c(F)c2)c1 | 24000 nM | 21 nM | 380 nM |  | 63 | 600 nM | 1300 nM |  | 
O=C(O)c1ccc(-c2ccc(Cl)cc2COc2ccc(-c3nc4cc(C(=O)O)ccc4n3C3CCCCC3)cc2)cc1 | > 50000 nM | 58 nM | > 10000 nM |  |  |  |  | 23.4 ×10⁻⁶ cm/s | 3.26
CNC(=O)c1ccc(-c2ccc(Cl)cc2)c(COc2ccc(-c3nc4cc(C(=O)O)ccc4n3C3CCCCC3)c(F)c2)c1 | 25000 nM | 12 nM | 360 nM |  | 69 | 500 nM | 700 nM |  | 
